Experiments:
Lysyl oxidase homolog 2 [1] = molecular target: T1, Lysyl oxidase homolog 2 (Homo sapiens, UniProt Q9Y4K0); assay: Inhibition of human LOXL2 expressed in CHO cells assessed as reduction of H2O2 production from oxidative deamination of DAP preincubated for 2 hrs followed by substrate addition measured every 2 mins for 1 hr by amplex red reagent-based fluorescence assay; type: cell-based
T1 sequence (Q9Y4K0 whole entry): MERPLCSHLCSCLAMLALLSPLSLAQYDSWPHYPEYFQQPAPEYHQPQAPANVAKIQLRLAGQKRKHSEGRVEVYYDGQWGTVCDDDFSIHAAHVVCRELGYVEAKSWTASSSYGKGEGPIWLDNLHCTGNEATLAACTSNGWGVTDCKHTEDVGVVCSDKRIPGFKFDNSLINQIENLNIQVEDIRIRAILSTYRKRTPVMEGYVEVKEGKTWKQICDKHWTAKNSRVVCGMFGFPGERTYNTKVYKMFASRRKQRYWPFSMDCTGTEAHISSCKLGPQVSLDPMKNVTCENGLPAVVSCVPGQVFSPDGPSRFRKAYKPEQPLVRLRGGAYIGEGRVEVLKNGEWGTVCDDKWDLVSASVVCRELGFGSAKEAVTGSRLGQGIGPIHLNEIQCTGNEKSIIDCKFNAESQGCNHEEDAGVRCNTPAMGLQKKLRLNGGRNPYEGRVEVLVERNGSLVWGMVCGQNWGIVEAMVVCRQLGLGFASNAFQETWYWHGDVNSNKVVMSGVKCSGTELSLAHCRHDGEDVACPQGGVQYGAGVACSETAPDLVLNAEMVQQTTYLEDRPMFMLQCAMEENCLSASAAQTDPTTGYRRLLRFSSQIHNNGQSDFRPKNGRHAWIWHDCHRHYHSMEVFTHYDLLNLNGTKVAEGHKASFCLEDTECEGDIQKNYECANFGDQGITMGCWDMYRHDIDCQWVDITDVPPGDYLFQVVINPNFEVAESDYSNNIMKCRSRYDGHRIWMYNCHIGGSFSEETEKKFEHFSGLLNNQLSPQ

Lysyl oxidase homolog 2 [2] = molecular target: T1, Lysyl oxidase homolog 2; assay: Inhibition of human LOXL2 expressed in CHO cells assessed as reduction of H2O2 production from oxidative deamination of DAP preincubated for 2 hrs followed by substrate addition in presence of 0.1% BSA measured every 2 mins for 1 hr by amplex red reagent-based fluorescence assay; type: cell-based
Lysyl oxidase homolog 2 [3] = molecular target: T1, Lysyl oxidase homolog 2; assay: Inhibition of recombinant human LOXL2 expressed in human whole blood assessed as reduction of H2O2 production from oxidative deamination of DAP preincubated for 2 hrs followed by substrate addition measured every 2 mins for 1 hr by amplex red reagent-based fluorescence assay
[4] = Cmax in C57BL/6 mouse lung at 30 mg/kg, po by LC-MS/MS analysis; type: ADME, organism-based; design: dose 30 mg/kg, route oral
Outline: (§1)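 Normal C57BL/6 mice, n = 3 per time point, received a single oral 30 mg/kg dose formulated in 0.5% methylcellulose.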

[5] = Cmax in C57BL/6 mouse plasma at 30 mg/kg, po by LC-MS/MS analysis; type: ADME, organism-based; design: dose 30 mg/kg, route oral; outline: as §1
[6] = molecular target: T2, Lysyl oxidase homolog 2 (Homo sapiens) (UniProt Q9Y4K0); assay: Irreversible inhibition of human LOXL2 assessed as reduction of H2O2 production from oxidative deamination of DAP at 1000 times IC50 preincubated for 2 hrs followed by compound washout and subsequent incubation for 2 hrs prior to substrate addition measured every 2 mins for 40 mins by amplex red reagent-based fluorescence assay relative to control
T2 sequence (whole entry): T1 sequence (Q9Y4K0 whole entry)
Outline: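 Wells were washed repeatedly with PBS and equilibrated for 2 h. Recovered activity was then compared with nonwashed controls.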

[7] = molecular target: T2, Lysyl oxidase homolog 2 (Homo sapiens); assay: Irreversible inhibition of human LOXL2 assessed as catalytic activity preincubated for 2 hrs followed by substrate addition measured every 2 mins for 1 hr by amplex red reagent-based fluorescence assay relative to control; design: concentration or dose not given beside the values
[8] = Protein binding in human plasma; type: ADME, cell-free; settings: read-out: PPB (converted)

| SMILES | IC50 (Lysyl oxidase homolog 2 [1]) [nM] | IC50 (Lysyl oxidase homolog 2 [2]) [nM] | IC50 (Lysyl oxidase homolog 2 [3]) [nM] | Cmax [4] [nM] | Cmax [5] [nM] | inhibition [6] [%] | inhibition [7] [%] | fraction unbound [8] |
| --- | --- | --- | --- | --- | --- | --- | --- | --- |
| CONC(=O)c1cccc(Oc2cc(CN)cc(C(F)(F)F)n2)c1.Cl | 96 | 140 | 840 | 8780 | 630 |  |  |  |
| NCc1ccnc(Cl)c1 |  |  |  |  |  | 32 | 93 |  |
| Cl.NCc1cc(Oc2cccc(C(=O)NC[C@@H](O)CO)c2)nc(C(F)(F)F)c1 | 77 | 88 | 550 | 1920 | 2770 | 77 | 96 |  |
| Cl.Cl.NCc1cc(Oc2cccc(C(=O)N3CC[C@@H](N)C3)c2)nc(C(F)(F)F)c1 | 58 | 100 | 690 | 1230 | 670 |  |  |  |
| Cl.NCc1cc(Oc2cccc(C(=O)NCCS(N)(=O)=O)c2)nc(C(F)(F)F)c1 | 35 | 62 | 310 | 540 | 1040 | 75 | 97 |  |
| NCc1cc(Oc2cccc(C(=O)NCc3cc4ccccc4s3)c2)nc(C(F)(F)F)c1 | 34 | 100 | 9900 |  |  |  |  |  |
| NCc1cc(Oc2cccc(Oc3ccccc3)c2)nc(C(F)(F)F)c1 | 67 | 270 | 23000 |  |  |  |  |  |
| NCc1cc(O[C@H]2CCCN(C(=O)Nc3ccccc3)C2)nc(C(F)(F)F)c1 | 130 | 160 | 2000 | 30000 | 1900 |  |  |  |
| NCc1cc(O[C@@H]2CCCN(C(=O)Nc3ccccc3)C2)nc(C(F)(F)F)c1 | 570 | 620 | 40000 |  |  |  |  |  |
| Cl.NCc1cc(Oc2cccc(C(=O)NCCn3cnnn3)c2)nc(C(F)(F)F)c1 | 43 | 80 | 280 | 3460 | 1990 | 77 | 97 |  |
| Cl.NCc1cc(Oc2cccc(C(=O)N3CC[C@@H](O)C3)c2)nc(C(F)(F)F)c1 | 110 | 150 | 910 | 9130 | 5130 | 75 | 95 |  |
| NCc1ccnc(OC2CCCCC2)c1 | 850 | 1800 | 29000 |  |  |  |  |  |

Results, then the compound that gave them:

| IC50 (Lysyl oxidase homolog 2 [1]) [nM] | IC50 (Lysyl oxidase homolog 2 [2]) [nM] | IC50 (Lysyl oxidase homolog 2 [3]) [nM] | Cmax [4] [nM] | Cmax [5] [nM] | inhibition [6] [%] | inhibition [7] [%] | fraction unbound [8] | SMILES |
| --- | --- | --- | --- | --- | --- | --- | --- | --- |
| 42 | 62 | 2900 | 10300 | 860 | 88 | 98 | 0.04 | Cl.NCc1cc(Oc2cccc(C(=O)Nc3ccccc3)c2)nc(C(F)(F)F)c1 |
| 500 | 1500 | 30000 |  |  |  |  |  | COCCNC(=O)c1ccc(Oc2cc(CN)ccn2)cc1 |
| 120 | 370 | 7900 |  |  |  |  |  | NCc1ccnc(Oc2cccc(C(=O)N3CCc4ccccc4C3)c2)c1 |
| 53 | 160 | 1800 |  |  |  |  |  | COc1ccc(NC(=O)c2cccc(Oc3cc(CN)ccn3)c2)cc1 |
| 50 | 130 | 1600 |  |  |  |  |  | NCc1ccnc(Oc2cccc(C(=O)Nc3ccc(F)cc3)c2)c1 |
| 81 | 300 | 1400 |  |  |  |  |  | NCc1ccnc(Oc2cccc(C(=O)Nc3ccc(C(=O)O)cc3)c2)c1 |
| 270 | 750 | 39000 |  |  |  |  |  | NCc1ccnc(Oc2ccc(C(=O)Nc3ccccc3)cc2)c1 |
| 79 | 110 | 1700 |  |  |  |  |  | NCc1ccnc(Oc2cccc(C(=O)NCc3cc4ccccc4s3)c2)c1 |
| 160 | 290 | 2900 |  |  |  |  |  | COCCNC(=O)c1cccc(Oc2cc(CN)ccn2)c1 |
| 56 | 130 | 1300 |  |  |  |  |  | NCc1ccnc(Oc2cccc(C(=O)Nc3ccccc3)c2)c1 |
| 62 | 110 | 1400 |  |  |  |  |  | NCc1ccnc(Oc2cccc(C(=O)NCc3ccccc3)c2)c1 |
| 180 | 650 | 5200 |  |  |  |  |  | N=C(N)c1cccc(CNC(=O)c2cccc(Oc3cc(CN)ccn3)c2)c1 |

From ChEMBL document CHEMBL4049456, “Identification of 4-(Aminomethyl)-6-(trifluoromethyl)-2-(phenoxy)pyridine Derivatives as Potent, Selective, and Orally Efficacious Inhibitors of the Copper-Dependent Amine Oxidase, Lysyl Oxidase-Like 2 (LOXL2)” (J Med Chem, 2017)
